Data from ChEMBL document CHEMBL2010792, “Novel glycolipid TLR2 ligands of the type Pam2Cys-α-Gal: synthesis and biological properties” (Eur J Med Chem, 2012).
The source made the active and inactive calls. No cut-off for these calls is given here.

What was measured:
[1] = target: Toll-like receptor 2 (Homo sapiens) (UniProt O60603); test: Agonist activity at TLR2 in human THP1-Blue-CD14 cells transfected with pSEAP-NF-kappaB assessed as secreted embryonic alkaline phosphatase activity treated with PBS containing 2% DMSO formulation after 19 hrs by quanti-blue colorimetric assay; type: functional, cell-based; conditions: THP-1
Sequence of Toll-like receptor 2 (Homo sapiens) (O60603 whole entry): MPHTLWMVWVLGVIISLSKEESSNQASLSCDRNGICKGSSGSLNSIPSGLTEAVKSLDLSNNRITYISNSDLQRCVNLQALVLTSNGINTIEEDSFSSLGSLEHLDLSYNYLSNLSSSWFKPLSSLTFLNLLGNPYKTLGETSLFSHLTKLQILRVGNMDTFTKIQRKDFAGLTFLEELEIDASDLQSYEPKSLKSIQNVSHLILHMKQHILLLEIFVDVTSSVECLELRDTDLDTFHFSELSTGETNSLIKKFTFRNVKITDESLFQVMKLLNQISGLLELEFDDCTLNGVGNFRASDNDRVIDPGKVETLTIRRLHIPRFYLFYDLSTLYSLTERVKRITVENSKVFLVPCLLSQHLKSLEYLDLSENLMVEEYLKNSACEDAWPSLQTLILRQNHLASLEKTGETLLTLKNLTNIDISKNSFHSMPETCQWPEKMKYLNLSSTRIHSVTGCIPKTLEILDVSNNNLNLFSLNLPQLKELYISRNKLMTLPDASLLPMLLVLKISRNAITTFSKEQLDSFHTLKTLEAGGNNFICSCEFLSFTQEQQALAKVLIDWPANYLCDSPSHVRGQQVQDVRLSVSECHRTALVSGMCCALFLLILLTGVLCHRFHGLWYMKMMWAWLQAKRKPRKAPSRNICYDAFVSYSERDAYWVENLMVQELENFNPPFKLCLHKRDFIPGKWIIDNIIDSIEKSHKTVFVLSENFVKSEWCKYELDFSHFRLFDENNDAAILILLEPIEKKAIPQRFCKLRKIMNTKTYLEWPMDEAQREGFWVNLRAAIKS

NKT [2] = test: Immunostimulatory activity in activated NKT cells assessed as induction of IL-4 production; type: functional, cell-based
[3] = target: Toll-like receptor 2 (Homo sapiens) (UniProt O60603); test: Agonist activity at TLR2 in human THP1-Blue-CD14 cells transfected with pSEAP-NF-kappaB assessed as secreted embryonic alkaline phosphatase activity after 19 hrs by quanti-blue colorimetric assay relative to 10 uM of Pam3CAG; type: functional, cell-based; conditions: THP-1
Outline: (§1)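 THP1-Blue-CD14 cells were grown in RPMI 1640 with glucose (4.5 mg/mL) and 10% endotoxin-free FBS at 37 °C, 5% CO2. They were plated at 1.5×10^6 cells/mL and exposed to compounds formulated in PC/PG/Chol liposomes for 19 h at 37 °C. Supernatant was then mixed with Quanti-Blue reagent for 2 h at 37 °C and OD read at 595 nm. Controls were LPS (positive) and blank PC/PG/cholesterol (80/20/50) liposomes (negative); triplicates.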

Mus musculus [4] = species: Mus musculus; test: Immunostimulatory activity in BALB/c mouse splenocytes assessed as induction of cell proliferation up to 1000 ng/ml after 3 days by [3H]-thymidine incorporation assay; type: functional; conditions: Splenocyte
Outline: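 Spleen cells from female BALB/c mice (2×10^5/well) were cultured with agonist at 0–1000 ng/mL in RPMI 1640 containing 10% FCS, gentamicin, 10 mM HEPES and 0.05 mM 2-mercaptoethanol. [3H]-thymidine was added after 48 h, with harvest 18 h later. Result is a stimulation index (mean cpm stimulated / unstimulated) from triplicate wells.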

[5] = Induction of dendritic cell maturation in mouse D1 cells assessed as upregulation of CD40, CD54, CD80 and CD86 expression at 2.5 ug/ml after 48 hrs by flow cytometry relative to Pam2CAG; type: functional, cell-based
Outline: (§2)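 D1 cells were kept in IMDM with 10% heat-decomplemented FCS, penicillin (100 IU/mL), 2 mM L-glutamine and GM-CSF (20 ng/mL). They were seeded at 2×10^5 cells/mL for 48 h, then given fresh medium with compound (DMSO/PBS 2/98) plus polymyxin B, except LPS wells, for 48 h. Cells were harvested in PBS with 2 mM EDTA, stained 20 min at 4 °C and analysed by flow cytometry.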

Mus musculus [6] = species: Mus musculus; test: Immunostimulatory activity in BALB/c mouse B cells assessed as induction of cell proliferation at 0.001 ug/ml after 3 days by [3H]-thymidine incorporation assay relative to Pam2CAG; type: functional
Outline: (§3)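 B cells were purified from female BALB/c spleens by negative selection (anti-CD11b, GR1, CD4 and CD8 mAbs plus magnetic beads; >90% B cells) and seeded at 1×10^5/well. Culture was in RPMI 1640 with 10% FCS, gentamicin, 10 mM HEPES and 0.05 mM 2-mercaptoethanol, across increasing agonist doses. [3H]-thymidine was added at 48 h and cells harvested 18 h later. Stimulation index = mean cpm stimulated / unstimulated; triplicates.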

[7] = target: Toll-like receptor 2 (Homo sapiens) (UniProt O60603); test: Agonist activity at TLR2 in human THP1-Blue-CD14 cells transfected with pSEAP-NF-kappaB assessed as secreted embryonic alkaline phosphatase activity after 19 hrs by quanti-blue colorimetric assay relative to 0.1 uM of Pam2CAG; type: functional, cell-based; conditions: THP-1; outline: as §1
Mus musculus [8] = species: Mus musculus; test: Immunostimulatory activity in BALB/c mouse splenocytes assessed as induction of TNFalpha secretion after 30 hrs by double-sandwich ELISA; type: functional; conditions: Splenocyte
Outline: (§4)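 BALB/c splenocytes (2×10^5/well) were exposed to increasing agonist doses in supplemented RPMI 1640. Supernatants were collected at 30 h, stored at −20 °C, and assayed by double-sandwich ELISA. Values are pg/mL, mean of duplicates; detection limit 15 pg/mL for both IL-6 and TNF-α.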

[9] = Induction of dendritic cell maturation in mouse D1 cells assessed as upregulation of CD40, CD54, CD80 and CD86 expression at 2.5 ug/ml after 48 hrs by flow cytometry relative to Pam3CAG; type: functional, cell-based; outline: as §2
[10] = Induction of dendritic cell maturation in mouse D1 cells assessed as upregulation of CD40, CD54, CD80 and CD86 expression at 2.5 ug/ml after 48 hrs by flow cytometry in presence of polymyxin B; type: functional, cell-based; outline: as §2
[11] = target: Toll-like receptor 2 (Homo sapiens) (UniProt O60603); test: Agonist activity at TLR2 in human THP1-Blue-CD14 cells transfected with pSEAP-NF-kappaB assessed as secreted embryonic alkaline phosphatase activity treated with PC/PG/Chol liposomes formulation at 0.1 uM after 19 hrs by quanti-blue colorimetric assay in presence of anti-mTLR2 antibody; type: functional, cell-based; conditions: THP-1
Outline: (§5)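 TLR2 in THP1-Blue-CD14 cells was neutralised with an anti-mTLR2 monoclonal antibody (100 ng/well) for 10 min before liposome-formulated agonist was added. Cells were incubated 19 h at 37 °C, and SEAP in supernatant was read by Quanti-Blue colorimetry (2 h, 37 °C, OD 595 nm). Activity was compared with cells lacking antibody; triplicates.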

NKT [12] = test: Immunostimulatory activity in activated NKT cells assessed as induction of IFNgamma production; type: functional, cell-based
[13] = target: Toll-like receptor 2 (Homo sapiens) (UniProt O60603); test: Agonist activity at TLR2 in human HEK-Blue-2 cells; type: functional, cell-based
NKT [14] = test: Immunostimulatory activity in activated NKT cells assessed as induction of cell proliferation in presence of mAb directed CD1d molecules; type: functional, cell-based
[15] = target: Toll-like receptor 2 (Homo sapiens) (UniProt O60603); test: Agonist activity at TLR2 in human THP1-Blue-CD14 cells transfected with pSEAP-NF-kappaB assessed as secreted embryonic alkaline phosphatase activity treated with PC/PG/Chol liposomes formulation after 19 hrs by quanti-blue colorimetric assay; type: functional, cell-based; conditions: THP-1; outline: as §1
Mus musculus [16] = species: Mus musculus; test: Immunostimulatory activity in BALB/c mouse splenocytes assessed as induction of IL-6 secretion after 30 hrs by double-sandwich ELISA; type: functional; conditions: Splenocyte; outline: as §4
Mus musculus [17] = species: Mus musculus; test: Immunostimulatory activity in BALB/c mouse B cells assessed as induction of cell proliferation after 3 days by [3H]-thymidine incorporation assay; type: functional; outline: as §3
Mus musculus [18] = species: Mus musculus; test: Immunostimulatory activity in BALB/c mouse B cells assessed as induction of cell proliferation at 0.001 ug/ml after 3 days by [3H]-thymidine incorporation assay relative to Pam3CAG; type: functional; outline: as §3
[19] = target: Toll-like receptor 2 (Homo sapiens) (UniProt O60603); test: Agonist activity at TLR2 in human THP1-Blue-CD14 cells transfected with pSEAP-NF-kappaB assessed as secreted embryonic alkaline phosphatase activity treated with PC/PG/Chol liposomes formulation at 10 uM after 19 hrs by quanti-blue colorimetric assay in presence of anti-mTLR2 antibody; type: functional, cell-based; conditions: THP-1; outline: as §5

Activity [1]	fold change (FC) [3]	Activity [7]	Activity [11]	Activity [13]	Activity [15]	Activity [19]	SMILES	Activity (NKT [2])	Activity (Mus musculus [4])	Activity [5]	Activity (Mus musculus [6])	Activity (Mus musculus [8])	Activity [9]	Activity [10]	Activity (NKT [12])	Activity (NKT [14])	Activity (Mus musculus [16])	Activity (Mus musculus [17])	Activity (Mus musculus [18])
Active	100	Active	Active	Active	Active	–	CCCCCCCCCCCCCCCC(=O)OC[C@H](CSC[C@H](N)C(=O)NCCO[C@H]1O[C@@H]([C@H](O)CO)[C@H](O)[C@H]1O)OC(=O)CCCCCCCCCCCCCCC	inactive	Active	Active	Active	Dose-dependent effect	Active	Active	inactive	Active	Dose-dependent effect	Dose-dependent effect	Active
Active	100	Active	Active	Active	Active	–	CCCCCCCCCCCCCCCC(=O)OC[C@H](CSC[C@H](N)C(=O)NCCO[C@H]1O[C@H](CO)[C@H](O)[C@H](O)[C@H]1O)OC(=O)CCCCCCCCCCCCCCC	inactive	Active	Active	Active	Dose-dependent effect	Active	Active	inactive	Active	Dose-dependent effect	Dose-dependent effect	Active
Active	–	–	Active	Active	Active	–	CCCCCCCCCCCCCCCC(=O)OC[C@H](CSC[C@H](N)C(=O)N[C@@H](C)C(=O)NCC(=O)O)OC(=O)CCCCCCCCCCCCCCC	inactive	Active	–	–	Dose-dependent effect	–	Active	inactive	Active	Dose-dependent effect	Dose-dependent effect	–
Active	–	–	–	Active	Active	inactive	CCCCCCCCCCCCCCCC(=O)N[C@@H](CSC[C@@H](COC(=O)CCCCCCCCCCCCCCC)OC(=O)CCCCCCCCCCCCCCC)C(=O)N[C@@H](C)C(=O)NCC(=O)O	inactive	Active	–	–	Dose-dependent effect	–	Active	inactive	Active	Dose-dependent effect	Dose-dependent effect	–
